Data taken from ChEMBL document CHEMBL4513216, “Probing the Open Global Health Chemical Diversity Library for Multistage-Active Starting Points for Next-Generation Antimalarials” (ACS Infect Dis, 2020).

Assay: Toxicity liver stage against HepG2, at 10uM
Assay type: cell-based
Parameters: test concentration 10 uM, cell line HepG2-A16-CD81EGFP
Conditions: human, HepG2-A16-CD81EGFP cells; read-out: INHIBITION
Outline: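 Uninfected HepG2-A16-CD81EGFP cells, 3 × 10^3 per well, 1536-well, plated on prespotted compound at 10 μM final, parasite-free screening media added to match infected plates; puromycin 10 μM positive, DMSO 0.5% negative; run in parallel with 48 h PbLuc assay at 37 °C, 5% CO2; viability by CellTiter-Glo luminescence, normalized to controls.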

SMILES	cytotoxicity at 10 µM
Cc1cccc2c1nc1n2[C@@H](CNC(=O)c2ccncc2)COC1	3.04%
COCCn1c(-c2cccc(OC)c2)cnc1NC(=O)NC(C)C	4.04%
Cc1ccc2oc(SCC(N)=O)nc2n1	9.65%
Cc1ccc(Cl)cc1NCc1nc2[nH]c(C)c(C)c(=O)n2n1	-4.96%
Cc1ccc(CN2CC(O)CN(C(=O)OCC(C)C)CC2=O)cc1 (stereo not given)	-3.09%
CSc1nsc(SCC(=O)c2cc3c(cc2Cl)NC(=O)C3)n1	5.13%
CCOC(=O)Cn1c(=O)nc(N)c2c(-c3ccc(OC)cc3)csc21	-33.2%
Cc1cncc(C(=O)N2CCCC3(CCCN3S(C)(=O)=O)C2)c1 (stereo not given)	-152%
CCC1=N[C@@]2(CC[C@@H]3CN(C(=O)NCC(C)C)C[C@@H]32)C(=O)N1CC1CC1	9.61%
CCCS(=O)(=O)N1CCOC2(CCCN(c3ccc(C)nn3)C2)C1 (stereo not given)	2.08%
COCCNC(=O)[C@@H]1CCO[C@@H]2CCN(Cc3cnn(C)c3)C[C@@H]21	0.341%
O=C(c1ccnnc1)N1C[C@@H](OCC2CCCC2)[C@H]2OCCC[C@H]21	-11.8%
Cc1nn(C)cc1S(=O)(=O)NCC(C)Cn1cc(Cl)cn1 (stereo not given)	0.197%
Cc1nn(C)cc1C(=O)NCc1csc(C2CC2)n1	-4.1%
c1cc(C2CCN(c3cnccn3)CC2)ccn1	3.94%
CN(C)Cc1cccc(-c2cccnc2C(=O)NCC2CC2)c1	1.59%
Cc1cc2ccncc2n1CC1(O)CCN(C(=O)c2ccccn2)CC1	0.166%
CC(C)=CCCC1(C)C=Cc2c(cc(C)n(CC(=O)O)c2=O)O1 (stereo not given)	-2.72%
CN(C)[C@@H]1CN(C(=O)c2cc3ccc(F)cc3[nH]2)C[C@H]1O	1.05%
COc1ccc(-c2cc(C(=O)NCCCn3ccnc3C)n(C)n2)cc1	-6.67%
COCCN1CCCC(c2ncc(C(=O)N3CCOCC3)c(C)n2)C1 (stereo not given)	0.893%
CC(C)Nc1nc(O)cc(C2CC(=O)N(Cc3ccccc3)C2)n1 (stereo not given)	-28.5%

SMILES	cytotoxicity at 10 µM
CN1CCOC(C)(C(=O)N2CCSCC2)C1 (stereo not given)	-9.71%
O=C(C1CCN(c2cccnn2)C1)N1CCOCC1 (stereo not given)	-25.4%
Cc1cc(N2CC(c3n[nH]c4nccnc34)C2)ncn1	-11.2%
CC(C)C(=O)NC1CCCc2nc(N3CCOCC3)ncc21 (stereo not given)	10.2%
COCC(=O)N1CCCC1c1cc(Nc2nnc(C)s2)nc(C)n1 (stereo not given)	-6.15%
Cc1cc(NCCSc2nccn2C)n2ncnc2n1	17.5%
CC(=O)N1CCCc2cc(Nc3nccn(C)c3=O)ccc21	-49.4%
Brc1cnc(NCCCOC2CCOCC2)nc1	-5.2%
Cc1cc(C)c(C(=O)N(C)CCN(C)C(=O)c2[nH]c(C)cc2C)[nH]1	-1.91%
O=C(O)CC(NC(=O)CCCc1cccs1)c1ccc(F)cc1 (stereo not given)	-2.99%
NC(=O)C1=NN2C(=NS(=O)(=O)c3ccccc32)N1	7.58%
COCc1nccc(C2CCCN(Cc3cccc(C#N)c3)C2)n1 (stereo not given)	18.7%
Cc1ccc(N2CCCC(N(C)Cc3c(C)noc3C)C2)nn1 (stereo not given)	-14%
O=C(NCCc1ccc(F)cc1)NC1CCCc2c1cnn2CCO (stereo not given)	-3.46%
COc1ccc(-c2nnc(SC(C)C(N)=O)[nH]2)c(OC)c1 (stereo not given)	-15%
CCN(Cc1cccc(F)c1)S(=O)(=O)N1CCOCC1	-1.71%
CNS(=O)(=O)c1cc(C(=O)NC2COc3ccccc32)cc(C)c1C (stereo not given)	-1.51%
CCC(CNC1CCN(C(=O)N(C)C)CC1)Oc1ccccc1C (stereo not given)	3.98%
CS(=O)(=O)CCN(CCCO)C1CCc2ccccc21 (stereo not given)	7.37%
O=C(Nc1ccccc1N1CCOC1=O)N1CCc2sccc2C1	-5.55%
CCn1nc2c(cc1=O)CN(CC(=O)Nc1nccs1)CC2	-4.74%
O=C(CCC1CCCO1)NCCc1ccccn1 (stereo not given)	-43.2%

SMILES	cytotoxicity at 10 µM
O=C(CCn1c(=O)oc2ccccc21)NCC(O)c1ccc(Cl)cc1 (stereo not given)	-1.25%
O=C(Cc1ccccc1)NCCNS(=O)(=O)C1CCCCC1	-1.95%
CC1c2ccsc2CCN1Cc1cc2c(cc1O)OCO2 (stereo not given)	11.7%
Cn1cc(C(C)(O)CNc2ccc(C(F)(F)F)cn2)cn1 (stereo not given)	-44.3%
Cc1nn(C)c(N(C)C)c1CNCc1cccc(CN(C)C(C)C)c1	11.4%
c1cnn(CC2CCCCN2c2ncnc3sccc23)c1 (stereo not given)	9.48%
Cc1nnc(C(C)NCC2(c3ccc(Cl)cc3)CCCC2)o1 (stereo not given)	8.29%
Cc1nc(C2CCCN(C(=O)c3scnc3C)C2)no1 (stereo not given)	-3.18%
Cc1cc(OCC(=O)NC(C)c2ccc(N3CCOCC3)cc2)no1 (stereo not given)	-12.9%
CN(CCn1nc2ccccn2c1=O)CC(=O)N1CCCC1	7.08%
COCCCN(CCOC)C(=O)Nc1ccccc1Br	5.86%
Cc1ccc2c(n1)N(CCN(C)C)CCN(C(=O)N1CCOCC1)C2	-73.1%
C[C@H]1CN(C(=O)c2ccc[nH]2)C[C@@]12CCN(c1ccsc1)C2=O	-77.4%
Cc1nc([C@@H]2C[C@@H]3CCN(C(=O)c4ccsc4)C[C@H]3O2)no1	-8.44%
CC(C)NC(=O)CC1CC2(CCN(S(C)(=O)=O)CC2)c2ccccc21 (stereo not given)	-2.48%
Cn1cc(C2COC3(CCN(C(=O)c4ccc(F)cc4)CC3)C2)cn1 (stereo not given)	8.31%
CCc1ccc(S(=O)(=O)N2CCC3(CC(C(=O)NC)=NO3)C2)cc1 (stereo not given)	-2.16%
c1ccc2c(c1)CC(n1ccnc1-c1cc3n(n1)CCCNC3)CO2 (stereo not given)	-8.26%
COCCc1noc(CN2CC(C)(c3ccccc3)CCC2=O)n1 (stereo not given)	3.1%
COc1ccc(NC2(C(=O)N3CCn4cncc4C3)CCCC2)cc1	7.42%
O=c1n(Cc2ccccn2)nc(C2CCNCC2)n1Cc1ccccc1	2.69%
Cc1ccc(C(C(=O)N2CCC(Cc3noc(C)n3)CC2)N(C)C)cc1 (stereo not given)	-5.37%

SMILES	cytotoxicity at 10 µM
CC(=O)Nc1ccc(Cl)c(C(=O)N(C)C(C)c2ccon2)c1 (stereo not given)	-48.7%
OC(c1ccccc1)c1cn(C2CCN(Cc3nccs3)CC2)nn1 (stereo not given)	7.44%
CC(C(=O)O)N1CC2(CCC1=O)CCN(C/C=C/c1ccccc1)CC2 (stereo not given)	-1.72%
COc1ccccc1-c1ncc(CN2CCC3(CCN(C)C3)CC2)cn1	3.92%
CC(C)CS(=O)(=O)CCNC(=O)Nc1cccc2ncccc12	-11%
Cc1cccc(C)c1OC1CN(C(=O)C2CC(=O)N(C(C)(C)C)C2)C1 (stereo not given)	0.213%
O=C(O)[C@@]12CN(c3cnccn3)C[C@@H]1CN(C1CCOCC1)C2	1.92%
CCCN1CCC(N2CCN(c3cccc(C)n3)CC2)CC1	-10.8%
CC(=O)N1CCc2c(nc(N(C)C)nc2NCCCn2ccnc2)C1	-7.28%
CNc1ncc(CN(C)C(=O)c2cccc(Cn3cccn3)c2)cn1	1.32%
COCc1noc(-c2ccc(N3CCCC3c3ccc(F)cc3)nc2)n1 (stereo not given)	5.79%
CC(C)N1CCCn2nc(C(=O)NCCc3c[nH]cn3)cc2C1	14.2%
C/C=C(\C)CN1C[C@H](NC(=O)CN2CCCC2=O)[C@@H](c2ccc(C)o2)C1	10.8%
COCc1nc(CNC2CCSCC2)no1	-9.87%
CC(C)c1cc(NCC(O)c2ccc(F)cc2)n2nccc2n1 (stereo not given)	0.255%
CCc1cnc(N2CCC(=O)N(CC3CC3)C(C(C)C)C2)nc1 (stereo not given)	-6.28%
COc1ccc(NC(=O)Cn2nc(C)c(C)cc2=O)cc1OC	-20.4%
CCc1nnc2n1CCN(C(=O)c1cc3ccccc3[nH]1)C2	4.38%
Cc1cc(C)n(CC2CN(CC(=O)NC(C3CC3)C3CC3)CCO2)n1 (stereo not given)	-0.544%
CC(C)c1nc(CN(C)C2CCCN(c3cccnn3)C2)no1 (stereo not given)	-9.92%
CCOc1ccc(Cl)c(C(=O)N2CCCSCC2)n1	-4.03%
COc1ccnc(N2CCN(C(=O)c3cccc(C#N)c3)CC2)n1	-18.2%

SMILES	cytotoxicity at 10 µM
c1csc(-c2noc(CNCCn3cccn3)n2)c1	-8.21%
Cc1nc(CN(C)C2CCN(CC3CCC3)C2)no1 (stereo not given)	-8.19%
NC(=O)c1cc(C2CCCN(CCOCC3CC3)C2)n[nH]1 (stereo not given)	-11.5%
CN1CCN(c2cc(CNC(=O)c3cccnc3O)ccn2)CC1	-5.42%
CC(C)C(=O)NC1CCCN(C(=O)c2cc(Cl)ccc2O)C1 (stereo not given)	-11.4%
Cc1nccc(-c2cccc(NCC(=O)N3CCNC3=O)c2)n1	1.9%
CC(=O)NCCNC(=O)CN1CCN(Cc2nccn2C)C(C)C1 (stereo not given)	-6.73%
O=C(CCCNC(=O)C1CC1)Nc1cnn(-c2ccccc2Cl)c1	-12.3%
Cn1ccc(C(=O)NC2CCN(c3ncccn3)CC2)cc1=O	-7.32%
CC(O)CN1CCN(C(=O)c2ccc(Cn3cccc3)cc2)CC1 (stereo not given)	-5.75%
CC(NC(=O)CCCOc1ccccc1)c1nnc2n1CCCCC2 (stereo not given)	-9.51%
c1cc(NCc2ccncc2)nc(C2CCCNC2)c1 (stereo not given)	-1.83%
O=C(CC1CC1)N[C@@H]1CN(Cc2ccccn2)C[C@@H]2CCCO[C@@H]21	6.09%
Cn1cc(CN2CCCC3(CCCCN3S(C)(=O)=O)C2)cn1 (stereo not given)	-76.3%
CN(Cc1ccco1)[C@@H]1CN(C(=O)c2ccnnc2)C[C@@H]2CCCO[C@@H]21	-10.5%
O=C1COC2(CCN(Cc3cccnc3)CC2)CN1	2.78%
Cc1ccc(CNCC2Cn3nnc(-c4cccc(F)c4)c3CO2)o1 (stereo not given)	-0.617%
COCCN1CCc2cc(C(=O)N(C)C)c(NC(C)C)nc2CC1	-3.91%
CCOCC1CN(Cc2cnn(C)c2)Cc2nn(C)cc21 (stereo not given)	2.37%
Cc1ccc(CN2C[C@@H]3CCCO[C@@H]3[C@H](N(C)Cc3ccco3)C2)o1	6.43%
Cc1ncnc2c1CCN(CC1CCOC1)CC2 (stereo not given)	-67.2%
O=C(NC[C@]12COC[C@H]1CN(Cc1ccncc1)C2)c1ccco1	8.75%
